Published values gathered from unrelated publications.
Each line is one published result; the experiments were not run side by side.
Target: Serine/threonine-protein kinase 26 (STK26, Homo sapiens, UniProt Q9P289)

Cc1cc(O)c(-c2ccc([C@@H](C)CN(C)C)cc2)c2c1[nH]c(=O)c1sccc12 — inhibition (enzyme activity, inhibitor; 0.1 µM): 19.3%
CC(C)S(=O)(=O)c1ccc2nccc(Nc3ccc4sc(C5CCCC5)nc4c3)c2c1 — activity vs control (enzyme activity, inhibitor; 1 µM): 84%
COc1ccc2[nH]c3c4[nH]c5ccc(OC)cc5c4c4c(c3c2c1)C(=O)NC4=O — remaining binding (binding, competition with immobilised ligand; 1 µM): 85%
CO[C@@H]1[C@H](N(C)C(=O)c2ccccc2)C[C@H]2O[C@]1(C)n1c3ccccc3c3c4c(c5c6ccccc6n2c5c31)C(=O)NC4 — inhibition (enzyme activity, inhibitor; 1 µM): 47%
C1=C/COCc2cc(ccc2OCCN2CCCC2)Nc2nccc(n2)-c2cccc(c2)COC/1 — remaining binding (binding; 0.1 µM): 74%
CC#CC(=O)N1CCC[C@H]1c1nc(-c2ccc(C(=O)Nc3ccccn3)cc2)c2c(N)nccn12 — inhibition (enzyme activity, inhibitor; 1 µM): 0%
CN1CCN(C(=O)c2ccc(NC(=O)Nc3ccc(N(C)c4ccnc(Nc5ccc(CS(C)(=O)=O)cc5)n4)cc3)cc2)CC1 — remaining binding (binding, competition with immobilised ligand; 1 µM): 11%
CCCCC(=O)Nc1ccc(-c2ccc3ncn(CCC)c(=O)c3c2)cn1 — remaining binding (binding, competition with immobilised ligand; 0.5 µM): 100%
